Screening results as filed in PubChem.
Yeast life ext: compounds extending yeast replicative lifespan, primary screen, S. cerevisiae, OD615 | inhibition of the nicotinamide effect, % at 10 µM | 130,000 compounds, 0.68% hits | S. cerevisiae growth with nicotinamide; deaD strain in restrictive glucose medium;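 active = inhibition above a set limit, placed 3 SD over the median of all compounds, cut at about 26% in these data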;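 note: 0% = nicotinamide-treated wells and 100% = cells grown without nicotinamide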
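System: DeaD-strain S. cerevisiae / Buffer or medium: CSMM-D, restrictive glucose (dextrose) synthetic minimal medium / Probe or stimulus: nicotinamide, 1.5 mM, co-present with compound / Compound: one concentration, 10 µM, DMSO 0.25% / Incubation: 48 h compound exposure at 30 °C, humidified / Technique: optical density (absorbance) at 615 nm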
RAM network inh: inhibitors of the yeast RAM network, primary screen, dse1pr::URA3 reporter, 5-FOA selection; S. cerevisiae dse1pr::URA3 reporter, 5-FOA growth OD615, 2 d; analog-sensitive cbk1-as2 kinase mutant strain; inhibition, % at 50 µM; 190,000 compounds, 1.8% hits; AID 868, 2007;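 active = inhibition above a set limit, 3 SD over mean compound inhibition, cut at about 8.4% in these data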;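 note: 0% = DMSO-only wells with no growth and 100% = 10 µM 1-NA-PP1 full growth; inhibition rescues growth on 5-FOA so higher OD means more RAM inhibition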
b-catenin transl: modulators of beta-catenin nuclear translocation, primary screen, imaging, HeLa cells, immunofluorescence, high-content | nuclear translocation activity, % at 5 µM | 190,000 compounds, 0.3% hits;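 active = nuclear translocation activity above 50% at 5 µM, with a well cell count of 50 or more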;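 note: per-cell ratio of nuclear to cytoplasmic median beta-catenin stain intensity; plate controls were DMSO negative control for no effect and GSK-3 inhibitor IX positive control for full effect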
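Read-out: Nuclear/cytoplasmic beta-catenin signal ratio, % activation | Assay system: Human HeLa cell line | Times: 24 h compound exposure at 37°C, 5% CO2 | Signal: Fluorescence imaging of beta-catenin antibody stain plus DAPI | Dosing: 5 µM primary, 0.02–20 µM confirmation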
Efa HMGR inh: inhibitors of E. faecalis class II HMGR, primary screen, biochemical, Enterococcus faecalis. 190,000 compounds, 0.41% hits. purified E. faecalis HMGR, NADPH absorbance 340 nm kinetic. inhibition, % at 10 µM. HMG-CoA reductase (Enterococcus faecalis, mvaE);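 active = inhibition above a set limit, the median over all tested compounds plus 3 SD, cut at about 9.5% in these data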;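 note: enzyme runs in reverse so mevalonate oxidation gives rising NADPH absorbance; 0% = complete reaction with DMSO and 100% = background rate lacking mevalonate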
Yeast growth inh: growth inhibitors of yeast BB579 in restrictive medium, primary screen, yeast lifespan-shortening project, S. cerevisiae; OD615, 48 h; inhibition, % at 10 µM; 140,000 compounds, 0.51% hits; AID 804, 2007;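 active = inhibition above a set limit, 3 SD over the mean compound inhibition, cut at about 44% in these data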
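System: Saccharomyces cerevisiae DeaD strain BB579, replicative lifespan model yeast. Buffer or medium: restrictive glucose-based CSMM-D medium. Doses: one dose, 10 µM compound with 0.25% DMSO. Timing: 4 h preincubation and 48 h exposure at 30 °C. Detection: turbidity as optical density at 615 nm. Benchmarks: amphotericin B 10 µg/mL, positive.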
MT stabilizer: microtubule stabilizers in HeLa cells, primary screen, imaging, high-content imaging; HeLa tubulin immunostaining HCS, 24 h; share of cells brighter than vehicle mean+2SD; % tubulin-high responders, % at 10 µM; 200,000 compounds, 0.83% hits; AID 2205, 2009;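 active = plate Z-score above 3 for both tubulin-high and condensed-nucleus cell shares, with cell loss under 80%, at 10 µM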;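 note: anti alpha tubulin signal scored within the nucleus-defined area of each cell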
RAM efflux-def: 5-FOA growth of efflux-deficient control yeast, dose response, counter-screen for RAM network inhibitor project, S. cerevisiae, OD615; shares compounds with RAM network inh; S. cerevisiae efflux-deficient reporter strain, 5-FOA growth OD615, 2 days; max inhibition, %; 1,200 tested, under 10 active; AID 1305, 2008; call rule not given here;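 note: plate controls were vehicle for no effect and reference inhibitor for full effect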
* hit, by the source's call. Only some compounds are listed: those with a hit (about 3.5% of all), similar ones and a draw of the others.

What do the screens show for `CCCCCn1c(=O)c(C(=O)Nc2cnccn2)c(O)c2ccccc21`?
RAM network inh: 12*; b-catenin transl: 2; Efa HMGR inh: -9; MT stabilizer: 6; RAM efflux-def: 2

How did CCCCn1c(=O)c(C(=O)Nc2nnc(C(C)C)s2)c(O)c2ccccc21 do in these assays?
RAM network inh: 6; b-catenin transl: 1; Efa HMGR inh: -2; MT stabilizer: 2

Results for CCCCCn1c(=O)c(C(=O)Nc2nc(CC(=O)OCC)cs2)c(O)c2ccccc21 ?
RAM network inh: 25*; b-catenin transl: 3; Efa HMGR inh: 6; MT stabilizer: 2; RAM efflux-def: 3

How did CN1CCC2(O)OCCCC2C1 (centres undefined) do in these assays?
b-catenin transl: 2

What do the screens show for `C=CCn1c(O)c(C(C)=NCCCN(C)C)c(=O)[nH]c1=O`?
b-catenin transl: 1

Results for CCN1C(=O)/C(=C/c2ccc3c(c2)CCN3CCCCl)C(=O)NC1=S ?
Yeast life ext: 21; RAM network inh: 16*; b-catenin transl: 6; Efa HMGR inh: 5; Yeast growth inh: -38; MT stabilizer: 2; RAM efflux-def: 5

How did Cc1ccc(/C=C/C2=NN(Cc3ccc(Cl)c(Cl)c3)C(=O)CC2)cc1 do in these assays?
Yeast life ext: -5; RAM network inh: 12*; b-catenin transl: 4; Efa HMGR inh: 0; Yeast growth inh: -49; MT stabilizer: 1; RAM efflux-def: 4

Results for CCOP(=O)(OCC)C(Nc1cccc(C(F)(F)F)c1)c1ccc(Br)cc1 (centres undefined) ?
Yeast life ext: 2; RAM network inh: 12*; b-catenin transl: 0; Efa HMGR inh: -5; Yeast growth inh: -7; MT stabilizer: 2; RAM efflux-def: 1

What do the screens show for `CCCCNC(=O)NC(C(N)=O)P(=O)(OCC)OCC` (centres undefined)?
b-catenin transl: 0

What do the screens show for `CC1CCc2c(sc3nc(CSc4n[nH]c(N)n4)[nH]c(=O)c23)C1` (centres undefined)?
Yeast life ext: 1; RAM network inh: 12*; Efa HMGR inh: -4; Yeast growth inh: -27; MT stabilizer: 2; RAM efflux-def: 3

What do the screens show for `CCOCCSc1nc2c(c(-c3cccs3)c1C#N)CC/C2=C/c1cccs1`?
Yeast life ext: 7; RAM network inh: 12*; b-catenin transl: 6; Efa HMGR inh: -3; Yeast growth inh: -5; MT stabilizer: 3; RAM efflux-def: 3

How did COC(=O)CC1=C(C(=O)OC)C2(C(=O)Nc3c(C)cccc32)C(C#N)=C(N)O1 (centres undefined) do in these assays?
Yeast life ext: -5; RAM network inh: 1; b-catenin transl: -4; Efa HMGR inh: 1; Yeast growth inh: -39; MT stabilizer: 7

What do the screens show for `CC(C)N1OC2CC1c1nc3ccccc3n1C2` (centres undefined)?
b-catenin transl: -1

What do the screens show for `CN(C)c1ccc(/C=C/C=C2/C(=O)NC(=O)N(c3ccccc3)C2=O)cc1`?
RAM network inh: 26*; b-catenin transl: 13; Efa HMGR inh: -3; MT stabilizer: 6; RAM efflux-def: 12

Results for CC(C)[C@H](CN(N=O)[C@@H](Cc1ccccc1)CN(C)N=O)N(CCc1ccccc1)N=O ?
RAM network inh: 13*; b-catenin transl: 0; Efa HMGR inh: 1; MT stabilizer: 3; RAM efflux-def: 4

Results for CCOC(=O)c1c(-c2ccc(OC)cc2)oc2ccc(OC(=O)N(C)C)cc12 ?
Yeast life ext: -15; RAM network inh: 14*; b-catenin transl: -1; Efa HMGR inh: -5; Yeast growth inh: -43; MT stabilizer: 7; RAM efflux-def: 1

Results for C=CCN1C(=O)/C(=C/c2ccc3c(c2)CCCN3CCC)C(=O)NC1=S ?
Yeast life ext: 18; RAM network inh: 5; b-catenin transl: 3; Efa HMGR inh: 3; Yeast growth inh: -20; MT stabilizer: 8

Results for C1CCC2S[C@H]3CCCCC3NC2C1 (some centres undefined) ?
b-catenin transl: 0

How did O=[N+]([O-])/C=C/c1c(OCc2ccccc2)ccc2ccccc12 do in these assays?
Yeast life ext: 14; RAM network inh: 13*; b-catenin transl: -2; Efa HMGR inh: -7; Yeast growth inh: -50; MT stabilizer: 3; RAM efflux-def: 5

How did CC(C)(C)c1ccc(C(=O)C2CCCN(C3CCC3)C2)cc1 (centres undefined) do in these assays?
RAM network inh: 1; b-catenin transl: 1; Efa HMGR inh: -6; MT stabilizer: 2

What do the screens show for `Cc1oc2ccc(OC(=O)N(C)C)cc2c1C(=O)OC(C)C`?
Yeast life ext: -6; RAM network inh: 1; b-catenin transl: 1; Efa HMGR inh: -2; Yeast growth inh: -12; MT stabilizer: 3

How did CCOP(=S)(NN(Cc1ccccc1)C(=O)c1ccccc1)OCC do in these assays?
Yeast life ext: 4; RAM network inh: 0; b-catenin transl: -1; Efa HMGR inh: -2; Yeast growth inh: -3; MT stabilizer: 2
